Seven molecules from ChEMBL document CHEMBL3351780, “Novel hybrids of metronidazole and quinolones: synthesis, bioactive evaluation, cytotoxicity, preliminary antimicrobial mechanism and effect of metal ions on their transportation by human serum albumin” (Eur J Med Chem, 2014) can be followed below.

For data set [1], the system named is Streptococcus pneumoniae. The data set can be described thus: Antibacterial activity against Streptococcus pneumoniae by two-fold serial dilution method. In kind it is functional. An outline of the steps: (§1)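 Standard two-fold serial dilution in 96-well microtest plates following NCCLS. Top dilutions printed as 32, 16, 8, 4, 2, 1, 0.5 ug/mL. Wells inoculated and held at 37 °C for 24 h. Growth judged visually and by spectrophotometer, in triplicate. MIC is the lowest concentration giving complete growth inhibition.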

For data set [2], the system named is Micrococcus luteus. The data set can be described thus: Antibacterial activity against Micrococcus luteus by two-fold serial dilution method. The class given is functional. The essentials:
as §1

For data set [3], the system named is Staphylococcus aureus. As to the kind of experiment: Antibacterial activity against methicillin-resistant Staphylococcus aureus N315 by two-fold serial dilution method. The class given is functional. An outline of the steps:
(§2)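 MIC read as the lowest concentration giving complete growth inhibition. Two-fold serial dilutions were made in 96-well plates following NCCLS, giving a series down to 0.5 µg/mL (…32, 16, 8, 4, 2, 1, 0.5). Plates were inoculated and incubated at 37 °C for 24 h. A DMSO-with-inoculum control without drug was included. Growth was monitored visually and spectrophotometrically, in triplicate.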

Data set [4] concerns Staphylococcus aureus. The data set can be described thus: Antibacterial activity against Staphylococcus aureus ATCC 25923 by two-fold serial dilution method. The class given is functional. The essentials:
as §1

Data set [5] has as its system Bacillus spizizenii. As to the kind of experiment: Antibacterial activity against Bacillus subtilis ATCC 6633 by two-fold serial dilution method. In kind it is functional. An outline of the steps: as §1
The subject of data set [6] is Pseudomonas aeruginosa. The data set can be described thus: Antibacterial activity against Pseudomonas aeruginosa by two-fold serial dilution method. The class given is functional. An outline of the steps: as §1
Data set [7] has as its system Escherichia coli. The data set can be described thus: Antibacterial activity against Escherichia coli DH52 by two-fold serial dilution method. The class given is functional. The essentials:
as §1

Data set [8] relates to Shigella dysenteriae. The data set can be described thus: Antibacterial activity against Shigella dysenteriae by two-fold serial dilution method. In kind it is functional. An outline of the steps: as §2
A short description of data set [9]: Antibacterial activity against Eberthella typhosa by two-fold serial dilution method. The class given is functional. The essentials: as §2
The subject of data set [10] is Cyberlindnera jadinii. The data set can be described thus: Antifungal activity against Candida utilis after 24 hrs by microbroth dilution method. In kind it is functional. The conditions noted are these: Williopsis jadinii. An outline of the steps: (§3)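 Spore suspension prepared in sterile distilled water from one-day-old cultures on Sabouraud agar, final 1-5 x 10^3 spores/mL. Compounds were serially diluted in RPMI 1640 to give eleven dilutions. Incubation at 35 °C for 24 h. Growth read visually and spectrophotometrically, in triplicate. MIC is the lowest concentration with complete inhibition.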

Data set [11] concerns Saccharomyces cerevisiae. The data set can be described thus: Antifungal activity against Saccharomyces cerevisiae after 24 hrs by microbroth dilution method. In kind it is functional. An outline of the steps:
as §3
(In general: Broth dilution looks for growth in wells or tubes with falling amounts of substance.)

Data set [12] relates to Candida albicans. As to the kind of experiment: Antifungal activity against Candida albicans ATCC 76615 after 24 hrs by microbroth dilution method. The class given is functional. The conditions noted are these: ATCC 76615, 24 h. An outline of the steps: as §3
The subject of data set [13] is Pichia norvegensis. The data set can be described thus: Antifungal activity against Candida mycoderma after 24 hrs by microbroth dilution method. In kind it is functional.
Data set [14] in a line: Dissociation constant, pKa of the compound by UV-spectroscopy. The class given is physicochemical. The essentials: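 DMSO stock at 4.0 × 10^-3 mol/L added to 2 mL of buffer, then shaken 10 min at room temperature. Buffers were acetate (pH 4.0–5.0), MES (5.5–6.5), HEPES (7.0–8.0) and CHES (8.5–9.4), each from 500 mM stocks. Scans ran 210–400 nm and were normalized. Absolute differences from the acid spectrum were summed at 244 and 308 nm, plotted against pH and fitted to obtain pKa.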

Data set [15] is described as follows: Octanol-water partition co-efficient, log P of the compound by shake flask method. In kind it is physicochemical.
Data set [16] in a line: Aqueous solubility of the compound by UV-spectrophotometry. The class given is physicochemical.

Each structure is given as a SMILES string. Values after ≈ are worked out from the molar mass of the structure shown.

In general, MIC refers to the smallest concentration in the dilution series that meets the test's criterion for growth inhibition. A high value points to a need for much substance. For `O=C(O)c1cn(CC(O)Cn2cnc([N+](=O)[O-])c2)c2cc(Cl)c(F)cc2c1=O` (stereo not drawn), the MIC in [1] came out at 16 µg/mL (≈ 39 µM); in data set [2] it was 8 µg/mL (≈ 19.5 µM); in [3], 8 µg/mL (≈ 19.5 µM); in [4], 16 µg/mL (≈ 39 µM); in [5], 8 µg/mL (≈ 19.5 µM); in data set [6], 4 µg/mL (≈ 9.74 µM). Further, the MIC in data set [7] turned out to be 32 µg/mL (≈ 77.9 µM); in [8] it was 16 µg/mL (≈ 39 µM); in [9] it was 2 µg/mL (≈ 4.87 µM); in data set [10] it was 256 µg/mL (≈ 623 µM); in data set [11] it was 64 µg/mL (≈ 156 µM); in data set [12], 128 µg/mL (≈ 312 µM). Besides, it took 128 µg/mL (≈ 312 µM) to inhibit growth in data set [13] (MIC).
What is called pKa is the pH at which an ionisable group is half protonated. High values mean a weaker acid or stronger base, low ones a stronger acid or weaker base. By logP is commonly meant a log measure of how a compound divides between an organic and an aqueous phase. A high value points to a more lipophilic compound. For orientation: solubility means the concentration that dissolves in the medium under given conditions. High values mean a readily soluble substance, low ones a poorly soluble substance. Take `Cc1ncc([N+](=O)[O-])n1CC(O)Cn1cc(C(=O)O)c(=O)c2cccc(F)c21` (stereo not drawn): the MIC was determined as 32 µg/mL (≈ 82 µM) in [1]; 4 µg/mL (≈ 10.2 µM) in [2]; 4 µg/mL (≈ 10.2 µM) in [3]; 8 µg/mL (≈ 20.5 µM) in data set [4]; 16 µg/mL (≈ 41 µM) in data set [5]; 2 µg/mL (≈ 5.12 µM) in data set [6]. Further, the MIC worked out at 4 µg/mL (≈ 10.2 µM) in data set [7]; 8 µg/mL (≈ 20.5 µM) in data set [8]; 4 µg/mL (≈ 10.2 µM) in data set [9]; 256 µg/mL (≈ 656 µM) in data set [10]; 64 µg/mL (≈ 164 µM) in data set [11]; 256 µg/mL (≈ 656 µM) in data set [12]. Also, the minimal inhibitory concentration (MIC) in data set [13] came to 512 µg/mL (≈ 1310 µM). Moreover, in data set [14], the pKa was 5.12. In addition, the logP in [15] was -0.13. In data set [16], this molecule showed a solubility of 390 µg/mL (≈ 999 µM).
For the molecule `Cc1ncc([N+](=O)[O-])n1CC(O)Cn1cc(C(=O)O)c(=O)c2cc(Cl)cc(Cl)c21` (stereo not drawn), the MIC in [1] stood at 16 µg/mL (≈ 36.3 µM); in data set [2], 16 µg/mL (≈ 36.3 µM); in data set [3], 32 µg/mL (≈ 72.5 µM); in data set [4], 16 µg/mL (≈ 36.3 µM); in data set [5], 8 µg/mL (≈ 18.1 µM); in data set [6], 8 µg/mL (≈ 18.1 µM). For the same molecule, the minimum inhibitory concentration (MIC) in data set [7] stood at 32 µg/mL (≈ 72.5 µM); in data set [8], 16 µg/mL (≈ 36.3 µM); in [9], 32 µg/mL (≈ 72.5 µM); in data set [10], 256 µg/mL (≈ 580 µM); in [11], 64 µg/mL (≈ 145 µM); in data set [12], 128 µg/mL (≈ 290 µM). Also, the lowest concentration to inhibit growth in [13] (MIC) was 256 µg/mL (≈ 580 µM). In [14], this molecule displayed a pKa of 5.26. In [15], this molecule gave a logP of 0.22. Also, the solubility in data set [16] amounted to 350 µg/mL (≈ 793 µM).
Regarding `COc1ccc2c(c1)c(=O)c(C(=O)O)cn2CC(O)Cn1cnc([N+](=O)[O-])c1` (stereo not drawn), the MIC came out at 64 µg/mL (≈ 165 µM) in [1]; 256 µg/mL (≈ 659 µM) in [2]; 16 µg/mL (≈ 41.2 µM) in data set [3]; 64 µg/mL (≈ 165 µM) in data set [4]; 16 µg/mL (≈ 41.2 µM) in data set [5]; 128 µg/mL (≈ 330 µM) in [6]. Further, the MIC turned out to be 64 µg/mL (≈ 165 µM) in [7]; 16 µg/mL (≈ 41.2 µM) in data set [8]; 32 µg/mL (≈ 82.4 µM) in [9]; 128 µg/mL (≈ 330 µM) in [10]; 512 µg/mL (≈ 1320 µM) in data set [11]; 128 µg/mL (≈ 330 µM) in data set [12]. In data set [13], this molecule came in with a minimum inhibitory concentration (MIC) of 128 µg/mL (≈ 330 µM).
With `Cc1ncc([N+](=O)[O-])n1CC(O)Cn1cc(C(=O)O)c(=O)c2cc(F)cc(F)c21` (stereo not drawn), the MIC in data set [1] came to 16 µg/mL (≈ 39.2 µM); in data set [2] it was 2 µg/mL (≈ 4.9 µM); in data set [3], 2 µg/mL (≈ 4.9 µM); in data set [4], 16 µg/mL (≈ 39.2 µM); in data set [5], 4 µg/mL (≈ 9.8 µM); in data set [6], 2 µg/mL (≈ 4.9 µM). For the same molecule, the MIC in [7] was determined as 4 µg/mL (≈ 9.8 µM); in data set [8], 4 µg/mL (≈ 9.8 µM); in data set [9], 16 µg/mL (≈ 39.2 µM); in data set [10], 512 µg/mL (≈ 1250 µM); in [11], 64 µg/mL (≈ 157 µM); in [12], 32 µg/mL (≈ 78.4 µM). In [13], this molecule yielded a minimum inhibitory concentration (MIC) of 128 µg/mL (≈ 313 µM). The same molecule yielded a pKa in data set [14] of 5.33. Further, the logP in data set [15] is -0.21. In data set [16], this molecule yielded a solubility of 570 µg/mL (≈ 1400 µM).
For the molecule `Cc1ncc([N+](=O)[O-])n1CC(O)Cn1cc(C(=O)O)c(=O)c2cc(F)ccc21` (stereo not drawn), the minimal inhibitory concentration (MIC) in data set [1] was 8 µg/mL (≈ 20.5 µM); in data set [2], 2 µg/mL (≈ 5.12 µM); in data set [3] it was 2 µg/mL (≈ 5.12 µM); in data set [4], 8 µg/mL (≈ 20.5 µM); in data set [5], 16 µg/mL (≈ 41 µM); in data set [6] it was 4 µg/mL (≈ 10.2 µM). Further, the MIC in data set [7] stood at 8 µg/mL (≈ 20.5 µM); in data set [8], 1 µg/mL (≈ 2.56 µM); in data set [9], 32 µg/mL (≈ 82 µM); in data set [10], 512 µg/mL (≈ 1310 µM); in data set [11] it was 64 µg/mL (≈ 164 µM); in data set [12], 128 µg/mL (≈ 328 µM). Also, the lowest concentration to inhibit growth in data set [13] (MIC) was 256 µg/mL (≈ 656 µM). Besides, in [14], the pKa worked out at 5.18. In addition, in data set [15], the logP was -0.13. The molecule also came in with a solubility in [16] of 380 µg/mL (≈ 974 µM).
Consider `O=C(O)c1cn(CC(O)Cn2cnc([N+](=O)[O-])c2)c2ccc(F)cc2c1=O` (stereo not drawn), for which the minimum inhibitory concentration (MIC) in data set [1] was determined as 8 µg/mL (≈ 21.3 µM); in data set [2] it was 16 µg/mL (≈ 42.5 µM); in data set [3], 8 µg/mL (≈ 21.3 µM); in data set [4], 16 µg/mL (≈ 42.5 µM); in data set [5], 16 µg/mL (≈ 42.5 µM); in data set [6], 8 µg/mL (≈ 21.3 µM). Besides, the minimum inhibitory concentration (MIC) in [7] came to 8 µg/mL (≈ 21.3 µM); in [8], 8 µg/mL (≈ 21.3 µM); in [9] it was 8 µg/mL (≈ 21.3 µM); in [10], 128 µg/mL (≈ 340 µM); in data set [11], 64 µg/mL (≈ 170 µM); in [12], 64 µg/mL (≈ 170 µM). The same molecule registered a minimal inhibitory concentration (MIC) in data set [13] of 256 µg/mL (≈ 680 µM).
